Source: ChEMBL document CHEMBL1154093, “New azoles with potent antifungal activity: design, synthesis and molecular docking” (2009)
Values after ≈ are worked out from the molar mass of the structure shown. Active and inactive are the calls of the source. The rule behind the calls is not given here.

Columns and labels:
Candida albicans [1] = assay: Antifungal activity against multidrug-resistant Candida albicans after 24 hrs by serial dilution method; assay type: functional
Summary of the method: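 Broth serial dilution in 96-well plates per NCCLS recommendations; RPMI 1640 buffered with 0.165 M MOPS as medium. Compounds dissolved in DMSO, serially diluted in growth medium. Strains from ATCC or clinical isolates. Yeasts incubated at 35 °C, read at 24 h for Candida. MIC = lowest concentration giving turbidity at or below 80% inhibition versus growth control.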

Candida parapsilosis = assay: Antifungal activity against Candida parapsilosis after 24 hrs by serial dilution method; assay type: functional, organism-based
Summary of the method: (§1)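 NCCLS broth microdilution in RPMI 1640 buffered with 0.165 M MOPS, with strains from ATCC or clinical isolates. Compounds were dissolved in DMSO and serially diluted in medium. Yeasts were incubated at 35 °C and read at 24 h for Candida or 72 h for C. neoformans. MIC was the lowest concentration giving ≥80% turbidity inhibition versus the growth control.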

Nannizzia gypsea = assay: Antifungal activity against Microsporum gypseum after 7 days by serial dilution method; assay type: functional; settings: 168 h
Summary of the method: (§2)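 Dermatophytes (ATCC or clinical isolates) were tested by NCCLS serial dilution in RPMI 1640 with 0.165 M MOPS, incubated at 28 °C and read at 7 days. Compounds were taken up in DMSO and diluted in medium. MIC was the lowest concentration reducing turbidity by at least 80% relative to the drug-free growth control.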

Aspergillus fumigatus = assay: Antifungal activity against Aspergillus fumigatus after 7 days by serial dilution method; assay type: functional; settings: 168 h
Summary of the method: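 Filamentous fungus (ATCC or clinical isolate) was tested by NCCLS microdilution in MOPS-buffered (0.165 M) RPMI 1640. Compounds were dissolved in DMSO and serially diluted in medium, and growth was scored at 7 days. MIC was the lowest concentration producing ≥80% inhibition of turbidity compared with the untreated control.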

Candida albicans [2] = assay: Antifungal activity against Candida albicans after 24 hrs by serial dilution method; assay type: functional; summary of the method: as §1
Cryptococcus neoformans = assay: Antifungal activity against Cryptococcus neoformans after 72 hrs by serial dilution method; assay type: functional; summary of the method: as §1
Candida tropicalis = assay: Antifungal activity against Candida tropicalis after 24 hrs by serial dilution method; assay type: functional; summary of the method: as §1
Trichophyton rubrum = assay: Antifungal activity against Trichophyton rubrum after 7 days by serial dilution method; assay type: functional; settings: 168 h; summary of the method: as §2

Row | SMILES | MIC80 (Candida albicans [1]) [µg/mL] | Activity (Candida parapsilosis) | MIC80 (Nannizzia gypsea) [µg/mL] | MIC80 (Aspergillus fumigatus) [µg/mL] | MIC80 (Candida albicans [2]) [µg/mL] | MIC80 (Cryptococcus neoformans) [µg/mL] | MIC80 (Candida tropicalis) [µg/mL] | MIC80 (Trichophyton rubrum) [µg/mL]
1 | OC(CN1CCN(CCCCOc2ccccc2)CC1)(Cn1cncn1)c1ccc(F)cc1F (racemic) | 32 (≈ 67.9 µM) | Active | 4 (≈ 8.48 µM) | 8 (≈ 17 µM) | 0.25 (≈ 0.53 µM) | 1 (≈ 2.12 µM) | 0.25 (≈ 0.53 µM) | 1 (≈ 2.12 µM)
2 | OC(CN1CCN(CCCOc2ccccc2)CC1)(Cn1cncn1)c1ccc(F)cc1F (racemic) | 64 (≈ 140 µM) | Active | 4 (≈ 8.74 µM) | 32 (≈ 69.9 µM) | 0.0156 (≈ 0.0341 µM) | 1 (≈ 2.19 µM) | 0.0625 (≈ 0.137 µM) | 0.25 (≈ 0.546 µM)
3 | OC(CN1CCN(CCCOc2ccc(Cl)cc2)CC1)(Cn1cncn1)c1ccc(F)cc1F (racemic) | 0.125 (≈ 0.254 µM) | Active | 0.25 (≈ 0.508 µM) | 4 (≈ 8.13 µM) | 0.0156 (≈ 0.0317 µM) | 0.25 (≈ 0.508 µM) | 0.0156 (≈ 0.0317 µM) | 0.0156 (≈ 0.0317 µM)
4 | Cc1ccccc1OCCCN1CCN(CC(O)(Cn2cncn2)c2ccc(F)cc2F)CC1 (racemic) | 0.125 (≈ 0.265 µM) | Active | 1 (≈ 2.12 µM) | 32 (≈ 67.9 µM) | 0.0625 (≈ 0.133 µM) | 1 (≈ 2.12 µM) | 0.0625 (≈ 0.133 µM) | 0.25 (≈ 0.53 µM)
5 | OC(CN1CCN(CCCOc2ccc(Br)cc2)CC1)(Cn1cncn1)c1ccc(F)cc1F (racemic) | 0.25 (≈ 0.466 µM) | Active | 0.25 (≈ 0.466 µM) | 1 (≈ 1.86 µM) | 0.0156 (≈ 0.0291 µM) | 0.25 (≈ 0.466 µM) | 0.0156 (≈ 0.0291 µM) | 0.0625 (≈ 0.117 µM)
6 | CC(C)(C)c1ccc(OCCCN2CCN(CC(O)(Cn3cncn3)c3ccc(F)cc3F)CC2)cc1 (racemic) | 0.125 (≈ 0.243 µM) | Active | 0.0625 (≈ 0.122 µM) | 2 (≈ 3.89 µM) | 0.0156 (≈ 0.0304 µM) | 0.0625 (≈ 0.122 µM) | 0.0156 (≈ 0.0304 µM) | 0.0156 (≈ 0.0304 µM)
7 | OC(CN1CCN(CCCOc2ccccc2Br)CC1)(Cn1cncn1)c1ccc(F)cc1F (racemic) | 8 (≈ 14.9 µM) | Active | 1 (≈ 1.86 µM) | 16 (≈ 29.8 µM) | 0.0625 (≈ 0.117 µM) | 1 (≈ 1.86 µM) | 0.0156 (≈ 0.0291 µM) | 0.25 (≈ 0.466 µM)
8 | OC(CN1CCN(CCCCCOc2ccccc2)CC1)(Cn1cncn1)c1ccc(F)cc1F (racemic) | 4 (≈ 8.24 µM) | Active | 4 (≈ 8.24 µM) | 32 (≈ 65.9 µM) | 0.0625 (≈ 0.129 µM) | 1 (≈ 2.06 µM) | 0.0625 (≈ 0.129 µM) | 0.25 (≈ 0.515 µM)
9 | C[C@@H](c1ncncc1F)[C@](O)(Cn1cncn1)c1ccc(F)cc1F [VORICONAZOLE] | > 64 | Active | 0.0625 (≈ 0.179 µM) | 0.5 (≈ 1.43 µM) | 0.0625 (≈ 0.179 µM) | 0.0625 (≈ 0.179 µM) | 0.0625 (≈ 0.179 µM) | 0.0625 (≈ 0.179 µM)
10 | Nc1cccc(OCCCN2CCN(CC(O)(Cn3cncn3)c3ccc(F)cc3F)CC2)c1 (racemic) | 0.25 (≈ 0.529 µM) | Active | 64 (≈ 135 µM) | > 64 | 1 (≈ 2.12 µM) | 16 (≈ 33.9 µM) | 1 (≈ 2.12 µM) | 4 (≈ 8.46 µM)
11 | Nc1ccc(OCCCN2CCN(CC(O)(Cn3cncn3)c3ccc(F)cc3F)CC2)cc1 (racemic) | 0.25 (≈ 0.529 µM) | Active | 16 (≈ 33.9 µM) | 64 (≈ 135 µM) | 0.25 (≈ 0.529 µM) | 4 (≈ 8.46 µM) | 1 (≈ 2.12 µM) | 4 (≈ 8.46 µM)
12 | O=C(Nc1ccc(OCCCN2CCN(CC(O)(Cn3cncn3)c3ccc(F)cc3F)CC2)cc1)c1ccccc1 (racemic) | 0.5 (≈ 0.867 µM) | Active | 64 (≈ 111 µM) | > 64 | 0.25 (≈ 0.434 µM) | 16 (≈ 27.7 µM) | 1 (≈ 1.73 µM) | 16 (≈ 27.7 µM)
13 | OC(CN1CCN(CCCOc2cccc(Br)c2)CC1)(Cn1cncn1)c1ccc(F)cc1F (racemic) | 16 (≈ 29.8 µM) | Active | 0.25 (≈ 0.466 µM) | 4 (≈ 7.46 µM) | 0.0156 (≈ 0.0291 µM) | 0.25 (≈ 0.466 µM) | 0.0156 (≈ 0.0291 µM) | 0.0625 (≈ 0.117 µM)
14 | Cc1ccc(OCCCN2CCN(CC(O)(Cn3cncn3)c3ccc(F)cc3F)CC2)cc1 (racemic) | 0.12 (≈ 0.254 µM) | Active | 0.25 (≈ 0.53 µM) | 8 (≈ 17 µM) | 0.0156 (≈ 0.0331 µM) | 0.25 (≈ 0.53 µM) | 0.0625 (≈ 0.133 µM) | 0.0625 (≈ 0.133 µM)
15 | OC(CN1CCN(CCCOc2ccccc2Cl)CC1)(Cn1cncn1)c1ccc(F)cc1F (racemic) | 16 (≈ 32.5 µM) | Active | 1 (≈ 2.03 µM) | 32 (≈ 65 µM) | 0.0625 (≈ 0.127 µM) | 1 (≈ 2.03 µM) | 0.0625 (≈ 0.127 µM) | 0.25 (≈ 0.508 µM)
16 | OC(CN1CCN(CCCOc2ccc(OCc3ccccc3)cc2)CC1)(Cn1cncn1)c1ccc(F)cc1F (racemic) | 32 (≈ 56.8 µM) | Active | 0.0625 (≈ 0.111 µM) | 2 (≈ 3.55 µM) | 0.0625 (≈ 0.111 µM) | 0.25 (≈ 0.444 µM) | 0.0625 (≈ 0.111 µM) | 0.0625 (≈ 0.111 µM)
17 | OC(CN1CCN(CCCOc2ccc(F)cc2)CC1)(Cn1cncn1)c1ccc(F)cc1F (racemic) | 32 (≈ 67.3 µM) | Active | 1 (≈ 2.1 µM) | 32 (≈ 67.3 µM) | 0.0156 (≈ 0.0328 µM) | 1 (≈ 2.1 µM) | 0.0625 (≈ 0.131 µM) | 0.25 (≈ 0.526 µM)
18 | O=[N+]([O-])c1ccc(OCCCN2CCN(CC(O)(Cn3cncn3)c3ccc(F)cc3F)CC2)cc1 (racemic) | 0.125 (≈ 0.249 µM) | Active | 1 (≈ 1.99 µM) | 32 (≈ 63.7 µM) | 0.0625 (≈ 0.124 µM) | 0.25 (≈ 0.497 µM) | 0.0625 (≈ 0.124 µM) | 0.0625 (≈ 0.124 µM)
19 | CCC(C)n1ncn(-c2ccc(N3CCN(c4ccc(OCC5COC(Cn6cncn6)(c6ccc(Cl)cc6Cl)O5)cc4)CC3)cc2)c1=O (stereo not given) [ITRACONAZOLE] | > 64 | Active | 0.25 (≈ 0.354 µM) | 2 (≈ 2.83 µM) | 0.125 (≈ 0.177 µM) | 0.125 (≈ 0.177 µM) | 0.125 (≈ 0.177 µM) | 0.125 (≈ 0.177 µM)
20 | O=[N+]([O-])c1cccc(OCCCN2CCN(CC(O)(Cn3cncn3)c3ccc(F)cc3F)CC2)c1 (racemic) | 0.25 (≈ 0.497 µM) | Active | 0.25 (≈ 0.497 µM) | 32 (≈ 63.7 µM) | 0.0625 (≈ 0.124 µM) | 0.25 (≈ 0.497 µM) | 0.0156 (≈ 0.031 µM) | 0.0625 (≈ 0.124 µM)
21 | Cc1cccc(OCCCN2CCN(CC(O)(Cn3cncn3)c3ccc(F)cc3F)CC2)c1 (racemic) | 0.125 (≈ 0.265 µM) | Active | 1 (≈ 2.12 µM) | 16 (≈ 33.9 µM) | 0.0156 (≈ 0.0331 µM) | 1 (≈ 2.12 µM) | 0.0625 (≈ 0.133 µM) | 0.25 (≈ 0.53 µM)
22 | OC(Cn1cncn1)(Cn1cncn1)c1ccc(F)cc1F [FLUCONAZOLE] | > 64 | Active | 16 (≈ 52.2 µM) | > 64 | 1 (≈ 3.27 µM) | 1 (≈ 3.27 µM) | 1 (≈ 3.27 µM) | 4 (≈ 13.1 µM)
23 | CC(=O)Nc1ccc(OCCCN2CCN(CC(O)(Cn3cncn3)c3ccc(F)cc3F)CC2)cc1 (racemic) | 2 (≈ 3.89 µM) | Active | 4 (≈ 7.77 µM) | > 64 | 0.25 (≈ 0.486 µM) | 1 (≈ 1.94 µM) | 0.25 (≈ 0.486 µM) | 0.25 (≈ 0.486 µM)
24 | O=[N+]([O-])c1ccccc1OCCCN1CCN(CC(O)(Cn2cncn2)c2ccc(F)cc2F)CC1 (racemic) | 2 (≈ 3.98 µM) | Active | 4 (≈ 7.96 µM) | 64 (≈ 127 µM) | 0.25 (≈ 0.497 µM) | 4 (≈ 7.96 µM) | 0.25 (≈ 0.497 µM) | 1 (≈ 1.99 µM)
25 | Nc1ccccc1OCCCN1CCN(CC(O)(Cn2cncn2)c2ccc(F)cc2F)CC1 (racemic) | 0.5 (≈ 1.06 µM) | Active | 16 (≈ 33.9 µM) | 64 (≈ 135 µM) | 0.25 (≈ 0.529 µM) | 4 (≈ 8.46 µM) | 0.25 (≈ 0.529 µM) | 1 (≈ 2.12 µM)
